In ChEMBL document CHEMBL1759944, “Structure-activity relationship of 2,4,5-trioxoimidazolidines as inhibitors of thymidine phosphorylase” (Eur J Med Chem, 2011):
Counter-ions that a name gives are not always drawn.

Target: Thymidine phosphorylase (Escherichia coli K-12, UniProt P07650)
Experiment: Inhibition of Escherichia coli Thymidine phosphorylase by spectrophotometry
Settings: not given; call rule not given here
Method in brief: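 E. coli TP (0.22 units) added to start a 1 ml reaction containing […] and inhibitor in 0.1 M potassium phosphate, pH 7.4. Loss of thymidine absorbance followed at 265 nm, 25 °C, in a thermostatted cuvette. IC50 obtained from inhibition curves by enzyme kinetics analysis.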

Sequence of Thymidine phosphorylase (P07650 whole entry): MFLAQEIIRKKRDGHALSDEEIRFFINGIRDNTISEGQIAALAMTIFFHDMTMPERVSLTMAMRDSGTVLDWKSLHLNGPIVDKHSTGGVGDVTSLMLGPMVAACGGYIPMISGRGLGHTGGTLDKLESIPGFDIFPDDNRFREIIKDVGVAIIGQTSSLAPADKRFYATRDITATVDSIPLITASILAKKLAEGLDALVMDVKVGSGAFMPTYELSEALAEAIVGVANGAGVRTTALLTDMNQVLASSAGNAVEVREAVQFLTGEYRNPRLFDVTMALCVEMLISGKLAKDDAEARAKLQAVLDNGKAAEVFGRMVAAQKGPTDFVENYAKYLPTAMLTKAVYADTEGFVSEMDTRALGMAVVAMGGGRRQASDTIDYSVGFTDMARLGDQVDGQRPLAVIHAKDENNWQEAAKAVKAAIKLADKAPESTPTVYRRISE

Compound	IC50
O=C(O)CN1C(=O)C(=O)N(Cc2cccc(Cl)c2)C1=O	Active

Same assay, conditions: read-out: IC50

Compound	IC50 [µM]
O=C1NC(=O)N(CCc2ccccc2)C1=O	103
O=C(O)CN1C(=O)C(=O)N(Cc2ccccc2)C1=O	264
O=C(O)CN1C(=O)C(=O)N(CCc2ccccc2)C1=O	85
Cc1ccccc1CN1C(=O)C(=O)N(CC(=O)O)C1=O	236
O=C1NC(=O)N(Cc2ccccc2)C1=O	115
NC(=O)CCN1C(=O)C(=O)N(Cc2ccccc2)C1=O	106
CCOC(=O)CN1C(=O)C(=O)N(Cc2ccccc2C)C1=O	303
Cc1ccccc1CN1C(=O)C(=O)N(CCC(N)=O)C1=O	88
Cc1ccccc1CN1C(=O)NC(=O)C1=O	128
CCOC(=O)CN1C(=O)C(=O)N(Cc2ccccc2)C1=O	342
N=C1CCCN1Cc1[nH]c(=O)[nH]c(=O)c1Cl [TIPIRACIL HYDROCHLORIDE]	0.036
NC(=O)CCN1C(=O)C(=O)N(CCc2ccccc2)C1=O	40
CCOC(=O)CN1C(=O)C(=O)N(CCc2ccccc2)C1=O	357
NC(=O)CCN1C(=O)C(=O)N(Cc2cccc(Cl)c2)C1=O	66
O=C1NC(=O)N(Cc2cccc(Cl)c2)C1=O	117
CCOC(=O)CN1C(=O)C(=O)N(Cc2cccc(Cl)c2)C1=O	292
